The source made the active and inactive calls.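 How the source made its calls, unless noted: active means inhibition of the reporter signal at or above 50%; inactive means inhibition below 50%.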

The values that follow come from PubChem BioAssay.

A short description of test [1]: inhibitors of TNFa-induced NFkB p65 translocation, primary screen, imaging, HUVEC, MLSMR starter and 10KST1 sets (AID 438;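 active means inhibition above 20% together with a positive visual image hit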;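 further: compound added about 3h40 before a 20 min TNFalpha stimulation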;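 on inhibition: signal is the nuclear over cytoplasmic p65 intensity ratio per well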). The settings on record: HUVEC TNFa-induced p65 nuclear translocation; cell count: measured here: nuclei count (cytotoxicity indicator), at 2.08 µM; inhibition: at 2 µM, stronger effect = higher value, 0% TNFa-plus-vehicle, 100% no-TNFa wells.
Test [2] is described as follows: inhibitors of mutant huntingtin aggregation, primary screen, imaging, exon1htt(103Q)mCFP cells, high-content imaging (AID 483;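 active means visual image review flags a hit and inhibition of aggregation exceeds 20%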;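 further: compound exposure lasted 3 days before fixation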;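 on nuclei count: percent of the per-plate median nuclei count of sample wells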). The settings on record: exon1htt(103Q)mCFP cell line, aggregate imaging, at 2 µM; inhibition of aggregation: stronger effect = higher value; nuclei count: measured here: cell count, toxicity.
Test [3] is described as follows: inhibitors of E-selectin induction by TNFa, primary screen, imaging, HUVEC, immunofluorescence, MLSMR starter and 10KST1 sets (AID 487;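 active means visually confirmed hit in the image check and inhibition above 20%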;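 on inhibition: signal is fraction of cell area covered by stained E-selectin grains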;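 on nuclei count: 100% = median nuclei count of all wells on the same plate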). The following applies: HUVEC TNFalpha-induced E-selectin immunofluorescence imaging, at 2 µM; inhibition: stronger effect = higher value; nuclei count: measured here: cell number, toxicity.
In test [4] the target is Voltage-gated potassium channel subunit beta-2 (Rattus norvegicus) (UniProt P62483). The test can be described thus: KvBeta enzyme negative modulators, primary screen, biochemical, NADPH fluorescence (AID 622;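 active means fluorescence slope higher than the sample average by over 3 SD, cut at about -0.22 in these data, passing the limit was not always enough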;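 further: slope of raw intensity against log time taken from 70 to 1610 s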). The following applies: recombinant KvBeta, 4-cyanobenzaldehyde reduction, at 10 µM, stronger effect = higher value.
Test [5] has the same target. Kind of test: KvBeta positive modulators, primary screen, biochemical, NADPH fluorescence (AID 623;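 active means NADPH fluorescence slope more negative than the mean of all samples by about 3 SD, 99.7% confidence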;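 further: fluorescence intensity change per second fitted from 20 to 320 s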). The following applies: Recombinant KvBeta, NADPH fluorescence decrease slope, 10 min; at 10 µM; stronger effect = lower value.
For test [6], the target named is Alpha-2C adrenergic receptor (Homo sapiens) (UniProt P18825). Kind of test: modulators of alpha2C/GIRK thallium flux, primary screen, cell-based, HEK293 alpha2C/GIRK1/2 (AID 624;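 active means fluorescence slope after compound addition differing from the mean of all screened samples at 99.7% confidence, in either direction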;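 further: slope of fluorescence ratio to pre-addition baseline per second over 15 to 24 s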). The following applies: thallium flux BTC fluorescence, at 10 µM, actives lie on both sides.
A short description of test [7]: inhibitors of larval lipid processing in zebrafish, primary screen, whole organism, PED6 fluorescence, gall bladder and intestine (AID 686;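 active means a full or partial loss of lipid-probe fluorescence in the fish gall bladder, intestine or both, judged by eye; inactive means no fluorescence loss, or compound toxic to the fish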;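 further: larvae 5 to 7 days old with five fish per well; signal comes from phospholipase A2 cleavage of quenched PED6 carried via bile; overnight exposure to compound and PED6 before scoring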). The following applies: Zebrafish larvae PED6 lipid processing, fluorescence scoring; screened at 20 µM (by protocol). Summed up:
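System: live zebrafish larvae aged 5-7 days, whole organism; measure: graded gall bladder and intestinal fluorescence inhibition per well; incubation: overnight exposure; reagent: ingested quenched lipid PED6 at 100 nM; signal: By-eye fluorescence microscopy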

Test [8] is described as follows: inhibitors of Sendai virus-induced IRF3 signaling, primary screen, TLR/RLR signaling modifier project, cell-based, Sendai virus stimulus, luciferase, 10K MLSCN set (AID 602276;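 active means inhibition at or above 50% at 10 µM; inactive means inhibition below 50%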;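 further: firefly luciferase from ISG56 promoter only with Renilla not read in this screen; 0% = Sendai virus plus DMSO and 100% = medium plus DMSO without virus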). The following applies: HEK293 RL24 IRF3 luciferase reporter, at 10 µM, stronger effect = higher value.
The nature of test [9]: inhibitors of poly I:C-induced TLR3 signaling, primary screen, cell-based, poly I:C stimulus, luciferase, 10K MLSCN set (AID 602277). The settings on record: HEK293-TLR3 RL24 IRF3 luciferase reporter, at 10 µM, stronger effect = higher value. (In general: Reporter assays use an easily measured gene product as a stand-in for the process of interest.)

Chain of Voltage-gated potassium channel subunit beta-2 (Rattus norvegicus) (P62483 whole entry, looked up): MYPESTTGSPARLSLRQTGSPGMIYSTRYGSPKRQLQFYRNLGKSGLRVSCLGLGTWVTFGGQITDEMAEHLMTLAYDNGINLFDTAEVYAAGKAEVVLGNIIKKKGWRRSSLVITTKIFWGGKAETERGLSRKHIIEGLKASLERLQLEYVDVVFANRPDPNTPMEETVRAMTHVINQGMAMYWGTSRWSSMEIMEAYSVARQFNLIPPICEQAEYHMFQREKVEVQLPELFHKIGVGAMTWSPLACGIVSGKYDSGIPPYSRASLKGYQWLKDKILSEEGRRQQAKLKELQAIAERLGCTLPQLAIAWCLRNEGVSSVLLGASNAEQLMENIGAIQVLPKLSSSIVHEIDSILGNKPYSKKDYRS
Chain of Alpha-2C adrenergic receptor (Homo sapiens) (P18825 whole entry, looked up): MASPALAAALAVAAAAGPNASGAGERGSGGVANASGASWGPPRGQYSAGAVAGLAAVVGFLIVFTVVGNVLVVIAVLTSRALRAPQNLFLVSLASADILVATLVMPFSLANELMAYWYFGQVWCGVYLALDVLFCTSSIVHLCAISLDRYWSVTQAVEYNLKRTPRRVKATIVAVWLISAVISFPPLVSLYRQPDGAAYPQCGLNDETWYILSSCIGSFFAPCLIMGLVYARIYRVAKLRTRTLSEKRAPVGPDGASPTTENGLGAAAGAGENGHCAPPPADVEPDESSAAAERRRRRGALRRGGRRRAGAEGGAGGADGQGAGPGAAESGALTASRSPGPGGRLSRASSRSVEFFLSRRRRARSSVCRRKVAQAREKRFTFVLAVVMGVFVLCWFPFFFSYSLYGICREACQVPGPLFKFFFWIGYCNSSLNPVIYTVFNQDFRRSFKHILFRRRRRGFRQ

For orientation: inhibition means the relative decrease from the control value, in per cent. For `CC(CCc1ccccc1)NC(=O)C1CCN(S(=O)(=O)c2cnc[nH]2)CC1` (stereo not drawn), the cell count in test [1] was determined as 554. Also, the inhibition in test [1] is -20.8% (inactive); in [3], 16.4% (inactive); in [8] it was 9.51% (inactive); in test [9], 18% (inactive). The inhibition of aggregation in [2] was -7.9% (inactive). Moreover, the nuclei count in test [2] was found to be 107%; in test [3], 110%. In addition, in test [4], the fluorescence slope was -0.367 (inactive). Also, in [5], the NADPH fluorescence slope was -5.5e-05 (inactive). The slope in test [6] was 0.00556 (inactive). Moreover, the compound was classed as inactive in test [7].

`CC1=C(C(=O)N2CCOCC2)C(c2ccccc2F)C2=C(CCCC2=O)N1` (stereo not drawn): the cell count in test [1] is 401. Also, the inhibition in [1] is -0.8% (inactive); in test [3], -24.5% (inactive); in test [8], 3.26% (inactive); in [9], 6.93% (inactive). The inhibition of aggregation in test [2] was -15% (inactive). The nuclei count in test [2] worked out at 111%; in [3], 121%. Moreover, the fluorescence slope in [4] was -0.314 (inactive). Also, the NADPH fluorescence slope in test [5] was 4.2e-06 (inactive). Further, the slope in test [6] is 0.00583 (inactive). For the same compound, in test [7], the call was inactive.

As for `O=C1c2oc3ccccc3c(=O)c2C(c2cccnc2)N1Cc1ccco1` (stereo not drawn), in test [1], the cell count was found to be 389. Further, the inhibition in [1] is -2.7% (inactive); in [3], -107% (inactive); in [8] it was -0.371% (inactive); in test [9], 8.46% (inactive). In test [2], the inhibition of aggregation is -2.7% (inactive). Moreover, the nuclei count is 110% in test [2] and 111% in [3]. Also, the fluorescence slope in test [4] is -0.48 (inactive). Further, in test [5], the NADPH fluorescence slope is -3.2e-05 (inactive). Besides, the slope in test [6] was 0.00687 (inactive). For the same compound, the compound was called inactive in test [7].

As for `Cc1occc1-c1nnc(SCC(=O)N2CCOCC2)n1Cc1ccco1`, the cell count in test [1] came to 382. In addition, the inhibition in test [1] is 3% (inactive); in test [3], -41% (inactive); in test [8], 8.29% (inactive); in test [9], 12.6% (inactive). For the same compound, the inhibition of aggregation in test [2] was -5.6% (inactive). Further, the nuclei count in test [2] worked out at 82.5%; in test [3], 107%. Also, the fluorescence slope in [4] was -0.371 (inactive). In addition, the NADPH fluorescence slope in test [5] is -5e-05 (inactive). Also, in test [6], the slope is 0.00496 (inactive). For the same compound, in [7], the compound was called inactive.

As to `CCCN1CCN(C(=O)Cn2cccc2C(=O)c2ccccc2)CC1`, the cell count in test [1] amounted to 568. The inhibition was 5.4% (inactive) in test [1], -0.1% (inactive) in test [3], 7.77% (inactive) in [8] and 11.7% (inactive) in test [9]. For the same compound, in test [2], the inhibition of aggregation was -4.9% (inactive). Further, the values for the nuclei count in test [2] and in [3] were 109% and 108%, respectively. In addition, the fluorescence slope in test [4] was -0.405 (inactive). Besides, the NADPH fluorescence slope in test [5] is -5.8e-05 (inactive). For the same compound, the slope in test [6] was 0.00424 (inactive). Moreover, the outcome in [7] was inactive.

For the compound `COC(=O)CCN(C(=O)c1ccc2c(c1)OCO2)c1ccccn1`, the cell count in test [1] amounted to 730. Further, the inhibition was 2.9% (inactive) in test [1], -0.1% (inactive) in [3], 17.3% (inactive) in test [8] and 18% (inactive) in [9]. The inhibition of aggregation in [2] was -10.6% (inactive). Further, the nuclei count in [2] stood at 98.2%; in [3], 89.7%. Moreover, the fluorescence slope in test [4] was -0.4 (inactive). In addition, in [5], the NADPH fluorescence slope is -4.5e-06 (inactive). Besides, the slope in test [6] was 0.00511 (inactive). Moreover, the compound was called inactive in [7].

As to `O=C(Nc1ccc2c(c1)OCCO2)C1CCN(C(=O)c2ccc(F)cc2)CC1`, the cell count in test [1] turned out to be 397. Also, the inhibition was 4.1% (inactive) in test [1], -14% (inactive) in [3], -6.3% (inactive) in test [8] and -44.3% (inactive) in test [9]. Further, in test [2], the inhibition of aggregation is -5.3% (inactive). The nuclei count in [2] was 96.2%; in test [3], 117%. The fluorescence slope in test [4] was -0.368 (inactive). For the same compound, the NADPH fluorescence slope in test [5] is -7.6e-05 (inactive). Besides, the slope in test [6] was 0.00511 (inactive). In addition, the outcome in test [7] was inactive.

Consider `O=C(Nc1ccc2oc(Cc3ccc(Cl)cc3)nc2c1)c1cccnc1`, for which the cell count in [1] worked out at 396. Also, the inhibition in [1] is 6.7% (inactive); in test [3] it was -15% (inactive); in [8], 14.7% (inactive); in test [9] it was 7.42% (inactive). Further, the inhibition of aggregation in test [2] was -0.8% (inactive). For the same compound, the nuclei count in test [2] worked out at 93.5%; in test [3], 114%. For the same compound, the fluorescence slope in [4] is -0.364 (inactive). The NADPH fluorescence slope in test [5] was -2.3e-06 (inactive). Besides, in test [6], the slope is 0.00427 (inactive). For the same compound, in [7], the compound was called inactive.

`Cc1ccc(OCC(O)Cn2c(NCCc3ccccc3)nc3c2c(=O)[nH]c(=O)n3C)cc1` (stereo not drawn): the cell count in test [1] stood at 421. Moreover, the inhibition was -1.8% (inactive) in test [1], -5.4% (inactive) in test [3], -0.0675% (inactive) in [8] and 1.64% (inactive) in test [9]. For the same compound, the inhibition of aggregation in [2] was -12.3% (inactive). Also, the figures for the nuclei count in test [2] and in test [3] were 107% and 113%, respectively. Moreover, the fluorescence slope in test [4] is -0.444 (inactive). In addition, the NADPH fluorescence slope in test [5] is 5.3e-06 (inactive). Also, the slope in [6] was 0.00534 (inactive). In addition, the result in [7] was inactive.

Turning to `O=C1c2ccccc2NC(c2cccc(F)c2)N1Cc1ccco1` (stereo not drawn), the cell count in [1] amounted to 586. Further, the inhibition in [1] was -32.4% (inactive); in test [3], -0.5% (inactive); in test [8] it was 16.4% (inactive); in test [9], 17.8% (inactive). In addition, the inhibition of aggregation in test [2] is 10.2% (inactive). Moreover, the nuclei count in test [2] came out at 106%; in test [3], 107%. Also, in test [4], the fluorescence slope was -0.308 (inactive). The NADPH fluorescence slope in [5] was -2.7e-05 (inactive). Moreover, the slope in test [6] is 0.00344 (inactive). The result in test [7] was inactive.

Take `CC(=O)NCCc1ccc(S(=O)(=O)NCc2ccc3c(c2)OCO3)cc1`: the cell count in [1] came out at 587. Besides, the inhibition in [1] was -12.3% (inactive); in test [3], 35.7% (inactive); in test [8] it was 4.45% (inactive); in test [9] it was 2.38% (inactive). Further, the inhibition of aggregation in test [2] was -24.8% (inactive). The nuclei count is 89.5% in test [2] and 82.1% in test [3]. Moreover, in test [4], the fluorescence slope is -0.356 (inactive). The NADPH fluorescence slope in test [5] was -4.4e-05 (inactive). Besides, in test [6], the slope is 0.00549 (inactive). In [7], the compound was called inactive.

Regarding `Cc1ccc(NC(=O)c2ccco2)c(NC(=O)CN2C(=O)c3ccccc3C2=O)c1`, the cell count in test [1] is 402. For the same compound, the inhibition in [1] is -7.3% (inactive); in [3], -162% (inactive); in [8] it was 0.0738% (inactive); in test [9], -0.596% (inactive). Besides, the inhibition of aggregation in test [2] was 6.5% (inactive). In addition, the nuclei count in test [2] was determined as 90.3%; in test [3] it was 155%. Further, the fluorescence slope in test [4] is -0.466 (inactive). In addition, the NADPH fluorescence slope in [5] is -1.3e-05 (inactive). Also, the slope in test [6] is 0.00456 (inactive). Also, the compound was classed as inactive in test [7].

As to `COc1ccc(NC(=O)CSc2nc(C)cc(C(F)(F)F)n2)cc1`, the cell count in test [1] came out at 648. Besides, the inhibition is -3.3% (inactive) in test [1], -1% (inactive) in test [3], 14.9% (inactive) in [8] and 18.5% (inactive) in test [9]. The inhibition of aggregation in test [2] is 8.8% (inactive). Further, the nuclei count in [2] was 95.3%; in [3] it was 92.8%. For the same compound, in [4], the fluorescence slope is -0.418 (inactive). Also, the NADPH fluorescence slope in test [5] was -2.1e-05 (inactive). Also, the slope in [6] was 0.00507 (inactive). For the same compound, the call in test [7] was inactive.

For the compound `O=C(Nc1nnc(SCC(=O)N2CCCCC2)s1)C1CCCCC1`, the cell count in test [1] amounted to 437. In addition, the inhibition is -3.4% (inactive) in test [1], -34.7% (inactive) in test [3], 9.52% (inactive) in test [8] and 13.5% (inactive) in test [9]. Also, the inhibition of aggregation in test [2] is 1.9% (inactive). Also, the nuclei count worked out at 99.2% in test [2] and 118% in test [3]. Moreover, the fluorescence slope in test [4] is -0.346 (inactive). The NADPH fluorescence slope in [5] is -3.5e-05 (inactive). In test [6], the slope was 0.00464 (inactive). Also, the call in test [7] was inactive.
